Calls of active or inactive are those of the source. No cut-off for these calls is given here.
What was measured:
Spleen = assay: Drug uptake in ddY mouse spleen at 11.1 kBq, iv after 5 min by gamma counting; assay type: ADME, organism-based; conditions: in vivo
Summary of the method: (§1)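 Male ddY mice (6 weeks, 30–35 g) were given about 11.1 kBq of [125I]tracer in 0.1 mL i.v. via the tail vein. At each time point the animals were killed and organs dissected, weighed and gamma-counted. Uptake is expressed as % injected dose per gram of tissue, mean ± SD, n = 5–6.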

Lung = assay: Drug uptake in ddY mouse lung at 11.1 kBq, iv after 5 min by gamma counting; assay type: ADME, organism-based; conditions: in vivo; summary of the method: as §1
Stomach [1] = assay: Drug uptake in ddY mouse stomach at 11.1 kBq, iv after 0.5 min by gamma counting; assay type: ADME, organism-based; conditions: in vivo; summary of the method: as §1
Stomach [2] = assay: Drug uptake in ddY mouse stomach at 11.1 kBq, iv after 60 min by gamma counting; assay type: ADME, organism-based; conditions: in vivo, 1 h; summary of the method: as §1
Stomach [3] = assay: Drug uptake in ddY mouse stomach at 11.1 kBq, iv after 180 min by gamma counting; assay type: ADME, organism-based; conditions: in vivo, 3 h; summary of the method: as §1
Pancreas = assay: Drug uptake in ddY mouse pancreas at 11.1 kBq, iv after 60 min by gamma counting; assay type: ADME, organism-based; conditions: in vivo, 1 h; summary of the method: as §1
Heart = assay: Drug uptake in ddY mouse heart at 11.1 kBq, iv after 30 min by gamma counting; assay type: ADME, organism-based; conditions: in vivo, 0.5 h
Summary of the method: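 Male ddY mice (6 weeks, 30–35 g) received about 11.1 kBq [125I]tracer in 0.1 mL i.v. via tail vein. Killed at set times, organs dissected and weighed, radioactivity gamma counted. Reported as % injected dose/g tissue, mean ± SD, n = 5–6.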

Mus musculus [4] = assay: In vivo binding affinity to GlyT1 in ddY mouse brain hippocampus at 33.3 kBq, iv after 30 mins in presence of N-Me-SSR504734 2 mg/kg, iv administered 15 mins prior to compound administration relative to control; assay type: functional, organism-based; parameters: dose 2 mg/kg; conditions: tested as the 125I-labelled form
Summary of the method: (§2)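 Blocking study in male ddY mice (6 weeks, 30–35 g). The blocker (2 mg/kg in 30% DMSO/saline) was injected i.v. 15 min before about 33.3 kBq [125I]tracer i.v.; mice were killed at 30 or 60 min. Brains were divided into cortex, corpus callosum, hippocampus, thalamus, midbrain, medulla and cerebellum, weighed and gamma-counted as % dose/g. Values are mean ± SD, n = 5–6, compared to control by Kruskal–Wallis with Dunn's post-test.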

Mus musculus [5] = assay: In vivo binding affinity to GlyT1 in ddY mouse brain hippocampus at 33.3 kBq, iv after 60 mins in presence of N-Me-SSR504734 2 mg/kg, iv administered 15 mins prior to compound administration relative to control; assay type: functional, organism-based; parameters: dose 2 mg/kg; conditions: tested as the 125I-labelled form
Summary of the method: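 Male ddY mice (6 W, 30–35 g) were given blocker 2 mg/kg iv in 30% DMSO/saline 15 min before [125I] tracer (ca. 33.3 kBq, 0.1 mL, tail vein). Killed 60 min after tracer injection. Brain dissected into regions including hippocampus, weighed and gamma counted, giving % dose/g and region-to-blood ratio versus control. Mean ± SD, n = 5–6; Kruskal–Wallis with Dunn's post-test.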

[6] = molecular target: T1, Sodium- and chloride-dependent glycine transporter 1 (Rattus norvegicus) (UniProt P28572); assay: Binding affinity to GlyT1 in rat brain striatum at 0.03 to 0.04 nM preincubated for 20 mins in binding buffer before compound addition measured after 30 mins by autoradiography in presence of 0.01 mM NMDA receptor glycine site antagonist L-701,324 relative to control; assay type: tissue-based; conditions: tested as the 125I-labelled form
T1 sequence (whole entry): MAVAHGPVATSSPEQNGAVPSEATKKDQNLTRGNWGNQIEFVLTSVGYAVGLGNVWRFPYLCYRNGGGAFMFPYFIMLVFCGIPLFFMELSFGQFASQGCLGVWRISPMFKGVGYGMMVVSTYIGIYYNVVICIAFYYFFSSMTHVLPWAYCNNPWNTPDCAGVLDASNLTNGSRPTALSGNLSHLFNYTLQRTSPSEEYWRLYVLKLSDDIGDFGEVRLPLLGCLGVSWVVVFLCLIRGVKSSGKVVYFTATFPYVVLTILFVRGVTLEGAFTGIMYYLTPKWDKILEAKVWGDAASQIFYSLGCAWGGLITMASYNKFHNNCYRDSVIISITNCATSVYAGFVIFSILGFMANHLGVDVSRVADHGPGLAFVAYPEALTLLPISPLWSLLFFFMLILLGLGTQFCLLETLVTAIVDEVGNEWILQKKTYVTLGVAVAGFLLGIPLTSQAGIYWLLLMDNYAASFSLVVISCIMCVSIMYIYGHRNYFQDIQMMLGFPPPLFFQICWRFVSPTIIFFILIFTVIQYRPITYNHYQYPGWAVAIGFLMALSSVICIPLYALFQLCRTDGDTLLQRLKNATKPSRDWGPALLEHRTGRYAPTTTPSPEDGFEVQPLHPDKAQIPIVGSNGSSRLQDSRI

Mus musculus [7] = assay: In vivo binding affinity to GlyT1 in ddY mouse brain hippocampus at 33.3 kBq, iv after 60 mins in presence of SSR504734 2 mg/kg, iv administered 15 mins prior to compound administration relative to control; assay type: functional, organism-based; parameters: dose 2 mg/kg; conditions: tested as the 125I-labelled form
Summary of the method: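 Male ddY mice (6 W, 30–35 g) were given [125I]5 (ca. 33.3 kBq, 0.1 mL) iv via tail vein. Blocker (2 mg/kg in 30% DMSO/saline) was given iv 15 min before the tracer. Mice were killed 30 or 60 min after injection and the brain regions were dissected and weighed. Gamma counting gave % dose/g, compared with control; n = 5–6.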

Mus musculus [8] = assay: In vivo binding affinity to GlyT1 in ddY mouse brain cerebellum at 33.3 kBq, iv after 30 mins in presence of SSR504734 2 mg/kg, iv administered 15 mins prior to compound administration relative to control; assay type: functional, organism-based; parameters: dose 2 mg/kg; conditions: tested as the 125I-labelled form; summary of the method: as §2
Mus musculus [9] = assay: In vivo binding affinity to GlyT1 in ddY mouse brain cerebellum at 200 kBq, iv after 60 mins by autoradiography relative to control; assay type: functional, organism-based; conditions: tested as the 125I-labelled form
Summary of the method: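 Ex vivo autoradiography in mice given 200 kBq [125I]tracer i.v. and killed at 60 min. Brains were removed, frozen on dry ice and cut into 20 µm sagittal cryosections, which were exposed to an imaging plate for 7 days. Regional signal was quantified as PSL/mm² (n = 5) and compared to control by Kruskal–Wallis with Dunn's post-test.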

[10] = molecular target: T1, Sodium- and chloride-dependent glycine transporter 1 (Rattus norvegicus); assay: Binding affinity to GlyT1 in rat brain hippocampus at 0.03 to 0.04 nM preincubated for 20 mins in binding buffer before compound addition measured after 30 mins by autoradiography in presence of 0.01 mM GlyT1 inhibitor HPCP relative to control; assay type: tissue-based; conditions: tested as the 125I-labelled form
Summary of the method: (§3)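 Rat brain sagittal sections (20 µm) preincubated 20 min at 25 °C in Tris-HCl buffer pH 7.5 (NaCl, KCl, MgCl2, CaCl2), then 30 min at 25 °C with [125I] tracer (100 kBq, 0.03–0.04 nM) plus competitor (10 µM; glycine 1 or 10 mM). Cold washes, imaging plate 3 days, ROI PSL minus background per mm². % control from ≥triplicate slices, three rats.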

[11] = molecular target: T1, Sodium- and chloride-dependent glycine transporter 1 (Rattus norvegicus); assay: Binding affinity to GlyT1 in rat brain cerebellum at 0.03 to 0.04 nM preincubated for 20 mins in binding buffer before compound addition measured after 30 mins by autoradiography in presence of 0.01 mM GlyT1 inhibitor ALX5407 relative to control; assay type: tissue-based; conditions: tested as the 125I-labelled form; summary of the method: as §3

Drug uptake (Spleen) [% ID/g] | Drug uptake (Lung) [% ID/g] | Drug uptake (Stomach [1]) [% ID/g] | Drug uptake (Stomach [2]) [% ID/g] | Drug uptake (Stomach [3]) [% ID/g] | Drug uptake (Pancreas) [% ID/g] | Drug uptake (Heart) [% ID/g] | Activity [6] [%] | Activity [10] [%] | Activity [11] [%] | SMILES | Activity (Mus musculus [4]) | Activity (Mus musculus [5]) | Activity (Mus musculus [7]) | Activity (Mus musculus [8]) | Activity (Mus musculus [9])
5.11 | 19.3 | 0.83 | 8.26 | 12.73 | 9.51 | 3.95 | – | – | – | CN1CCCC[C@H]1[C@@H](NC(=O)c1cccc(C(F)(F)F)c1[125I])c1ccccc1 | – | – | – | – | –
– | – | – | – | – | – | – | 96.8 | 55.9 | 43.1 | CN1CCCC[C@H]1[C@@H](NC(=O)c1cccc(C(F)(F)F)c1I)c1ccccc1 | Active | Active | inactive | inactive | Active

Source: ChEMBL document CHEMBL1938298, “Synthesis and characterization of [¹²⁵I]2-iodo N-[(S)-{(S)-1-methylpiperidin-2-yl}(phenyl)methyl]3-trifluoromethyl-benzamide as novel imaging probe for glycine transporter 1” (Bioorg Med Chem, 2011)
